1 molecule from ChEMBL document CHEMBL4014343 (J Med Chem, 2017) can be followed below.

For experiment [1], the target named is Insulin-like growth factor 1 receptor (Homo sapiens, UniProt P08069). Description: Inhibition of IGF1R in human MCF7 cells assessed as reduction in Akt phosphorylation at Ser473 residue after 24 hrs by immunoblot analysis. In kind it is cell-based. A digest of the protocol:
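Cells in their medium with 10% FBS exposed to rising concentrations for 24 h; whole-cell lysates immunoblotted for p-Akt (S473) and total Akt; PI3K inhibitor at 10 μM as positive control.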

The next experiment has as its system HCC 2998. Put plainly: Growth inhibition of human HCC2998 cells incubated for 48 hrs by sulforhodamine B assay. In kind it is functional, cell-based.
The target in experiment [2] is Fibroblast growth factor receptor 1 (Homo sapiens) (UniProt P11362). Description: Inhibition of human N-terminal GST/His6-tagged FGFR1 (G400 to R820 residues) expressed in baculovirus infected sf9 cells at 1 uM using Poly(Glu,Tyr)4:1 as substrate by filter binding assay. A digest of the protocol: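 Single-point profiling at 1 μM in a 22-kinase panel, performed externally by ProQinase; activity read as residual percent of control.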

A further experiment concerns MCF7. Description: Cell cycle arrest in human MCF7 cells assessed as accumulation at G2/M phase up to 1 uM after 24 to 48 hrs by propidium iodide staining based FACS analysis. It counts as functional. The method, boiled down:
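MCF7 cells grown 24 h in DMEM with 10% FBS and 1% PS, then exposed to 1 μM for 24 and 48 h. Pellets fixed in 70% ethanol for at least 24 h, washed twice in ice-cold PBS, treated with RNase A (50 μg/mL, 1 h, 37 °C), stained with PI (50 μg/mL, 5 min), and DNA content read by FACS.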

For another experiment, the system named is TK-10. Description: Growth inhibition of human TK10 cells incubated for 48 hrs by sulforhodamine B assay. In kind it is functional, cell-based. A digest of the protocol:
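NCI-60 panel growth inhibition, run by the U.S. National Cancer Institute; GI50 values are means of two test series.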

In the next experiment the test system is NCI-H322M. Put plainly: Growth inhibition of human NCI-H322M cells incubated for 48 hrs by sulforhodamine B assay. In kind it is functional, cell-based.
For the next experiment, the system named is HCT-15. Description: Growth inhibition of human HCT15 cells incubated for 48 hrs by sulforhodamine B assay. It counts as functional, cell-based.
The next experiment relates to SF-295. Description: Growth inhibition of human SF295 cells incubated for 48 hrs by sulforhodamine B assay. In kind it is functional, cell-based.
In a further experiment the test system is HCT-116. Put plainly: Growth inhibition of human HCT116 cells incubated for 48 hrs by sulforhodamine B assay. It counts as functional, cell-based.
A further experiment concerns OVCAR-4. Put plainly: Growth inhibition of human OVCAR4 cells incubated for 48 hrs by sulforhodamine B assay. It counts as functional, cell-based.
For a further experiment, the system named is HL-60(TB). Put plainly: Growth inhibition of human HL-60(TB) cells incubated for 48 hrs by sulforhodamine B assay. In kind it is functional, cell-based.

Structures are written as SMILES. The source made the active and inactive calls. The calls are words filed in the database; no cut-off is given here.

Chain of Insulin-like growth factor 1 receptor (P08069 31-736 limits assumed): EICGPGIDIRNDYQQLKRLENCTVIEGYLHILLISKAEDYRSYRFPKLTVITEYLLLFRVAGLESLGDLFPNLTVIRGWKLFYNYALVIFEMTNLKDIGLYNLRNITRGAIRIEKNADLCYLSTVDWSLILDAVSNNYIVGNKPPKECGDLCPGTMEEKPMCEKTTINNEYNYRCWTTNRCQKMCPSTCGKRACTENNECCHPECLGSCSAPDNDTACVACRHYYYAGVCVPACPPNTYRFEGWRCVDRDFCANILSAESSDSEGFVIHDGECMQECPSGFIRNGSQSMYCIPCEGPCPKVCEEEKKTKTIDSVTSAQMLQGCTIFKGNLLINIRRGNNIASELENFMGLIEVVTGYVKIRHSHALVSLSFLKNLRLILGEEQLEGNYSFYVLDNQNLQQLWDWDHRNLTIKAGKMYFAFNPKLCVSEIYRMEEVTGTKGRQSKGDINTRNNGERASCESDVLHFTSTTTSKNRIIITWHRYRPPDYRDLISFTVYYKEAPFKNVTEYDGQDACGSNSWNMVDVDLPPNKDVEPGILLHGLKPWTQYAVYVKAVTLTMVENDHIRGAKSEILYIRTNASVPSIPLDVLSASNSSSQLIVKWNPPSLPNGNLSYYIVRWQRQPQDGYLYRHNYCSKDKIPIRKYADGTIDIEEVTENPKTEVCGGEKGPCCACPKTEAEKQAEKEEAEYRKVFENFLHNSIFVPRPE
Chain of Insulin-like growth factor 1 receptor (P08069 741-1367 limits assumed): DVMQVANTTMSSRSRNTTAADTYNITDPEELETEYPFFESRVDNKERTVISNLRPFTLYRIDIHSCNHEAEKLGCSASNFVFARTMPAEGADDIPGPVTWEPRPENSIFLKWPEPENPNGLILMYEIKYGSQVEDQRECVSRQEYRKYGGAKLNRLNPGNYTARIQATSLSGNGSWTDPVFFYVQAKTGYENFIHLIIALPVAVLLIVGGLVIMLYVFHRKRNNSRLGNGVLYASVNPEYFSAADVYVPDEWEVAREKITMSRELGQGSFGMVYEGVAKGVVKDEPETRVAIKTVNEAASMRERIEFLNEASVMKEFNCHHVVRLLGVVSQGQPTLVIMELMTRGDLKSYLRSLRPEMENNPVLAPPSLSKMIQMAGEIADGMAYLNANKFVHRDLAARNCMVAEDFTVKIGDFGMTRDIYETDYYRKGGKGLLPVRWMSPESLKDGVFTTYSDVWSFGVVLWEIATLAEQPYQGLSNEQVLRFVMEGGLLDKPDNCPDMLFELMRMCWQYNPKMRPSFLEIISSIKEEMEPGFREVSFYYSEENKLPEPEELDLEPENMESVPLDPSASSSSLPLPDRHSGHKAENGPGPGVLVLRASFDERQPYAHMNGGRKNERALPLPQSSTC
Chain of Fibroblast growth factor receptor 1 (Homo sapiens) (P11362 22-822 limits assumed): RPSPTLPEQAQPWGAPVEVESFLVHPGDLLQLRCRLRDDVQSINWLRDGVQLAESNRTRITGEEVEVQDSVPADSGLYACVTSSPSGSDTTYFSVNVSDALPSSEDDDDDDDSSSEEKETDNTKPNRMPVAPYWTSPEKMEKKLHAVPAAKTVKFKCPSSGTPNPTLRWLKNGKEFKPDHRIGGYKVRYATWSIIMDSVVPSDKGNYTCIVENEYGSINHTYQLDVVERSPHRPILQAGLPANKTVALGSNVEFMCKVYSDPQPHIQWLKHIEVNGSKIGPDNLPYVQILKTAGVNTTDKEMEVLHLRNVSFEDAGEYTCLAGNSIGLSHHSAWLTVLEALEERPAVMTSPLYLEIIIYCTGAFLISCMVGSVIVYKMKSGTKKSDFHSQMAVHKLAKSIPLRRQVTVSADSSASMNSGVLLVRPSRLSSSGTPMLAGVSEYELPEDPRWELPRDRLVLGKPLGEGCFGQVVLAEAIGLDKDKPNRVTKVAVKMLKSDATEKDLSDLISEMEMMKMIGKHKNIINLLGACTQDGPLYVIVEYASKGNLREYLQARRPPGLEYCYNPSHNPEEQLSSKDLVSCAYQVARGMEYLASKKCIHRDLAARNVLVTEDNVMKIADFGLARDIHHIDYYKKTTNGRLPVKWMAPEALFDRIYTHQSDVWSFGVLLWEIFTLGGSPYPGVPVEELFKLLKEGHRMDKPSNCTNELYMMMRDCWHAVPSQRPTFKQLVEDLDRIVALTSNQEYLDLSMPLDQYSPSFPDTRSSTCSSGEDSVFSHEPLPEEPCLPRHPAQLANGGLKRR

Consider `CN1CCN(CCO/N=C2/C(=C3/C(=O)Nc4ccccc43)Nc3ccccc32)CC1`, for which the inhibition result in experiment [1] is “Dose-dependent effect”. In addition, the “growth inhibition (GI)” value in the experiment with HCC 2998, in the experiment on TK-10, with NCI-H322M, with HCT-15, in the experiment with SF-295 and in the experiment with HCT-116 was “Active” in each case. The “growth inhibition (GI)” value in the experiment with OVCAR-4 and in the experiment on HL-60(TB) was “Active” throughout. For the same molecule, the inhibition result in [2] was “inactive”. In the experiment on MCF7, the result was Active.
